Assay results as given in ChEMBL document CHEMBL4145681, “Discovery of Novel Aminotetralines and Aminochromanes as Selective and Competitive Glycine Transporter 1 (GlyT1) Inhibitors” (J Med Chem, 2018).
Calls of active or inactive are those of the source. The rule behind the calls is not given here.

Assays:
[1] = Drug level in Sprague-Dawley rat brain at 0.2 mg/kg, ip measured after 8 to 24 hrs by LC-MS/MS method; assay type: ADME, organism-based; settings: in vivo, read-out: Drug uptake
Mus musculus [2] = assay: In-vivo binding affinity to GlyT1 in mouse assessed as target occupancy in forebrains dosed intraperitoneally using [3H]N-methyl-SSR504734 as radioligand after 1 hr by liquid scintillation counting method; assay type: functional; settings: ip
Method in brief: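 Mice dosed i.p. at several doses; forebrain homogenates then tested ex vivo for binding of a GlyT1 radioligand to give target occupancy, with ED50 for 50% occupancy estimated across the dose range.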

[3] = Clearance in rat liver microsomes at 0.5 uM incubated up to 30 mins in presence of NADPH by LC-MS/MS method; assay type: ADME, microsome; settings: read-out: CLH
[4] = Clearance in human liver microsomes at 0.5 uM incubated up to 30 mins in presence of NADPH by LC-MS/MS method; assay type: ADME, microsome; settings: read-out: CLH
[5] = Efflux ratio in MDCK2-MDR1 cells at 1 uM incubated fro 1 hr by LC-MS/MS method; assay type: ADME, cell-based, Canis lupus familiaris; settings: dog, MDCK-MDR1
[6] = fCmax in Sprague-Dawley rat brain at 2 mg/kg, ip measured after 8 to 24 hrs by LC-MS/MS method; assay type: ADME, organism-based; settings: in vivo
[7] = target: T1, Sodium- and chloride-dependent glycine transporter 1 (Homo sapiens, UniProt P48067); assay: Displacement of [3H]N-Methyl-SSR504734 from human GlyT1c expressed in cell membranes incubated for 1 hr by liquid scintillation spectrometry
T1 sequence (P48067 whole entry): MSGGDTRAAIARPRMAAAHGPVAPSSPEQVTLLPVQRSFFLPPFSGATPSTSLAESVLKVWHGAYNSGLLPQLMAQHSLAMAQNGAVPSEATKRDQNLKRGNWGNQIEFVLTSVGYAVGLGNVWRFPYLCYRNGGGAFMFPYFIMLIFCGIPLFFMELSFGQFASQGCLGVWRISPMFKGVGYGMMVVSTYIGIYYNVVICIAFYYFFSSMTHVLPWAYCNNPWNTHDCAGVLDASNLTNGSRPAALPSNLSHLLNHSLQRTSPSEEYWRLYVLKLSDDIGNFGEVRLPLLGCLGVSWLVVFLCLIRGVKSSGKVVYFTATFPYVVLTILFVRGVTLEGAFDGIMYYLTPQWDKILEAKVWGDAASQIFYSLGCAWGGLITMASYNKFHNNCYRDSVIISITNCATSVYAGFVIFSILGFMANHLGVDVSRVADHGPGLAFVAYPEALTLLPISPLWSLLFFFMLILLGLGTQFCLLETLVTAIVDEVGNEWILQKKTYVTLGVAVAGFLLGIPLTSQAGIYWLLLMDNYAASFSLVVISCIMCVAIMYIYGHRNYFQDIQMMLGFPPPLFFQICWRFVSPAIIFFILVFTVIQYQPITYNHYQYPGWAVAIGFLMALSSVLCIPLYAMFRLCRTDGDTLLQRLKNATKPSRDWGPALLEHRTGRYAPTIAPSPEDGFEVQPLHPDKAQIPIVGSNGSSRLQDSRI

[8] = target: Voltage-gated inwardly rectifying potassium channel KCNH2 (Homo sapiens, UniProt Q12809); assay: Inhibition of human ERG
[9] = Solubility in water; assay type: physicochemical
[10] = target: T2, Sodium- and chloride-dependent glycine transporter 1 (Homo sapiens) (UniProt P48067); assay: Inhibition of GlyT1c (unknown origin) expressed in Xenopus laevis oocytes clamped at -60 mV assessed as reduction in 10 uM glycine-induced membrane currents at 300 nM pre-treated with glycine for 1 min followed by compound dosing for 3 mins by two-electrode voltage clamp assay; assay type: cell-based
T2 sequence (whole entry): T1 sequence (P48067 whole entry)
Method in brief: (§1)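 Oocytes expressing GlyT1c were stimulated with 10 µM or 3000 µM glycine to evoke transporter current. Compound at 300 nM was added to the glycine solution, and % inhibition of the current was calculated. Mode of inhibition was judged by comparing inhibition at the two glycine levels. Data are mean ± SD, N>4 oocytes.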

[11] = Oral bioavailability in dog; assay type: ADME, organism-based, Canis lupus familiaris; settings: in vivo
[12] = Oral bioavailability in Sprague-Dawley rat at measured after 8 to 24 hrs by LC-MS/MS method; assay type: ADME, organism-based; settings: in vivo
[13] = Permeability in MDCK2-MDR1 cells at 1 uM incubated fro 1 hr by LC-MS/MS method; assay type: ADME, cell-based, Canis lupus familiaris; settings: dog, MDCK-MDR1; read-out: permeability
Mus musculus [14] = assay: Reversal of L687,414-induced hyperlocomotion in mouse at 0.3 to 3 mg/kg, ip dosed 120 mins before test followed by L687,414 dosing for 15 mins before test and measured after 60 mins by Wilcoxon-Mann-Whitney test; assay type: functional
Method in brief: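 Non-habituated mice received test agent (0.3, 1.0, 3.0 mg/kg) or vehicle i.p. 120 min before test, then 50 mg/kg L-687,414 or vehicle i.p. 15 min before test; locomotor activity recorded for 60 min; n=8 mice per group, mean ± SEM; Mann-Whitney and Dunn's multiple comparisons tests.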

[15] = target: T2, Sodium- and chloride-dependent glycine transporter 1 (Homo sapiens); assay: Inhibition of GlyT1c (unknown origin) expressed in Xenopus laevis oocytes clamped at -60 mV assessed as reduction in 3000 uM glycine-induced membrane currents at 300 nM pre-treated with glycine for 1 min followed by compound dosing for 3 mins by two-electrode voltage clamp assay; assay type: cell-based; method in brief: as §1
[16] = target: T2, Sodium- and chloride-dependent glycine transporter 1 (Homo sapiens); assay: Non-competitive inhibition of GlyT1c (unknown origin) expressed in Xenopus laevis oocytes clamped at -60 mV assessed as reduction in glycine-induced membrane currents at 300 nM pre-treated with glycine for 1 min followed by compound dosing for 3 mins by two-electrode voltage clamp assay; assay type: cell-based; method in brief: as §1

Sequence of Voltage-gated inwardly rectifying potassium channel KCNH2 (Q12809 whole entry): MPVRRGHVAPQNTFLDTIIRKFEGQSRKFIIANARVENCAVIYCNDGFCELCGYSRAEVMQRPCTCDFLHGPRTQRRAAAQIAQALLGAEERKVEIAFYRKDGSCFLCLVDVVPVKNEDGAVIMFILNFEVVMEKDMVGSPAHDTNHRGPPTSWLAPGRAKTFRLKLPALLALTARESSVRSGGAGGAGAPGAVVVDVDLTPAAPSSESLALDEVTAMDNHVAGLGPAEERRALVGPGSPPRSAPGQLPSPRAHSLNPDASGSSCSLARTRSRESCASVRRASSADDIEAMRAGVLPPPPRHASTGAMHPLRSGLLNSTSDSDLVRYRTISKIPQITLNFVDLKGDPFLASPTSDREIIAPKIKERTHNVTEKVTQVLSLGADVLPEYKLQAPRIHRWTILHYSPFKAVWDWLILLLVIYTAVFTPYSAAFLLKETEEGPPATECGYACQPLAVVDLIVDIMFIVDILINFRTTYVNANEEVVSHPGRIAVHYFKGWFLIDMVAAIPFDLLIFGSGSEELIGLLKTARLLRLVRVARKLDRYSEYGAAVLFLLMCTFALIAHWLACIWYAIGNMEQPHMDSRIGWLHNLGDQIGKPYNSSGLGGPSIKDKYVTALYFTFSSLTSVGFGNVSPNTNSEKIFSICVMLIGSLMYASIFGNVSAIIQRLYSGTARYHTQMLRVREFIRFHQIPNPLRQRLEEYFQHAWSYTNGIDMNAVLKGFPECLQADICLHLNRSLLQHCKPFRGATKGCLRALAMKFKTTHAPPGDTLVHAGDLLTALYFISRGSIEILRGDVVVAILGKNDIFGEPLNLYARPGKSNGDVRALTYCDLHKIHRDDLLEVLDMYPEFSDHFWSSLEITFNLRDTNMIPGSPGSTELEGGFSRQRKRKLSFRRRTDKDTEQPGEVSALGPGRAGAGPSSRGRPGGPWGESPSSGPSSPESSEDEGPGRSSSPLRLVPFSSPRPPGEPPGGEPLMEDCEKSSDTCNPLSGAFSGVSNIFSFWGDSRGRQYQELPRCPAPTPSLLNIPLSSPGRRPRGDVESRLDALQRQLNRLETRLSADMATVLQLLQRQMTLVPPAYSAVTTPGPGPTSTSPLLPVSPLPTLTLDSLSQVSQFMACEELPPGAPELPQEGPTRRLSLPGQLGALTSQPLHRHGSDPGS

O=S(=O)(CC1CC1)NC1CN(c2ccc3c(c2)[C@@H](Cc2ccccc2)[C@@H](N2CCC2)CC3)C1
concentration [1]: 0.9 nM
ED50 (Mus musculus [2]): 0.2 mg/kg
microsomal CLint at 0.5 µM [3]: 85 µL/min/mg
microsomal CLint at 0.5 µM [4]: < 23 µL/min/mg
efflux ratio at 1 h, 1 µM [5]: 1.7
fCmax [6]: 18.7 nM
Ki [7]: 0.9 nM
IC50 [8]: 4400 nM

Cn1cnc(S(=O)(=O)NCCOc2ccc3c(c2)[C@@H](Cc2ccccc2)[C@@H](N2CCC2)CC3)c1
ED50 (Mus musculus [2]): 1.4 mg/kg
microsomal CLint at 0.5 µM [3]: 55 µL/min/mg
solubility [9]: > 1000 µg/mL
microsomal CLint at 0.5 µM [4]: 10 µL/min/mg
efflux ratio at 1 h, 1 µM [5]: 12
fCmax [6]: 2 nM
inhibition [10]: 97%
bioavailability [11]: 75%
bioavailability [12]: 17%
Ki [7]: 0.8 nM
IC50 [8]: 15000 nM
Papp at 1 h, 1 µM [13]: 22 ×10⁻⁶ cm/s
ED50 (Mus musculus [14]): 0.8 mg/kg
inhibition (Mus musculus [14]): Dose-dependent effect
inhibition [15]: 39%

C[C@H](Oc1ccc(S(C)(=O)=O)cc1C(=O)N1CCN(c2ncc(C(F)(F)F)cc2F)CC1)C(F)(F)F [BITOPERTIN]
inhibition [10]: 67%
Ki [7]: 47 nM
inhibition [16]: Active
inhibition [15]: 95%
